Results published in ChEMBL document CHEMBL1121616, “Bradykinin analogues containing N alpha-methyl amino acids” (1980).
Values joined by “and” are separate entries in the source; they are usually repeats but may differ in a detail not shown here. Identical values can stand only once. Non-standard residues stand in square brackets, D forms with d. Residues, ends and D or L forms follow the SMILES beside them. NMeR = CN[C@@H](CCCNC(=N)N)C(=O)O; NMeF = CN[C@@H](Cc1ccccc1)C(=O)O; Sar = CNCC(=O)O

Legend:
Cavia porcellus [1] = organism: Cavia porcellus; assay: Compound was evaluated for mean percent change from control contractions of isolated guinea pig ilea produced by Prostaglandin E2 (PGE2) at a concentration of 10 ug/mL; type: functional
Procedure, shortened: (§1)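 Isolated guinea pig ileum segments. Two control contractions to each agonist were elicited at regular 3- or 4-min intervals. Three sets of contractions were then elicited in the presence of the test compound, the first set used for equilibration. The mean of the last two treated sets was compared with the mean of the controls and expressed as percent change.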

Cavia porcellus [2] = organism: Cavia porcellus; assay: Compound was evaluated for mean percent change from control contractions of isolated guinea pig ilea produced by Bradykinin (Brdkn) at a concentration of 1 ug/mL; type: functional; procedure, shortened: as §1
Cavia porcellus [3] = organism: Cavia porcellus; assay: Compound was evaluated for mean percent change from control contractions of isolated guinea pig ilea produced by Bradykinin (Brdkn) at a concentration of 3 ug/mL; type: functional; procedure, shortened: as §1
Cavia porcellus [4] = organism: Cavia porcellus; assay: Compound was evaluated for mean percent change from control contractions of isolated guinea pig ilea produced by Acetylcholine (ACh) at a concentration of 10 ug/mL; type: functional; procedure, shortened: as §1
Cavia porcellus [5] = organism: Cavia porcellus; assay: Compound was evaluated for mean percent change from control contractions of isolated guinea pig ilea produced by Acetylcholine (ACh) at a concentration of 1 ug/mL; type: functional; procedure, shortened: as §1
Cavia porcellus [6] = organism: Cavia porcellus; assay: Compound was evaluated for muscle stimulating potency in isolated guinea pig ilea relative to bradykinin triacetate (1); type: functional, Muscle tissue
Procedure, shortened: (§2)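 Isolated guinea pig ileum segments were used in four-point parallel-line bioassays against bradykinin triacetate, with potency calculated on a weight basis. Doses were given at 4-min intervals in a randomized block design, and the bath was rinsed after peak contraction. Relative potency and fiducial limits were estimated from contraction magnitudes by Finney's method. Only assays without significant deviation from parallelism were accepted.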

Cavia porcellus [7] = organism: Cavia porcellus; assay: Compound was evaluated for mean percent change from control contractions of isolated guinea pig ilea produced by Bradykinin (Brdkn) at a concentration of 10 ug/mL; type: functional; procedure, shortened: as §1
Cavia porcellus [8] = organism: Cavia porcellus; assay: Compound was evaluated for mean percent change from control contractions of isolated guinea pig ilea produced by Prostaglandin E2 (PGE2) at a concentration of 3 ug/mL; type: functional; procedure, shortened: as §1
Cavia porcellus [9] = organism: Cavia porcellus; assay: Compound was evaluated for mean percent change from control contractions of isolated guinea pig ilea produced by Prostaglandin E2 (PGE2) at a concentration of 1 ug/mL; type: functional; procedure, shortened: as §1
Cavia porcellus [10] = organism: Cavia porcellus; assay: Compound was evaluated for mean percent change from control contractions of isolated guinea pig ilea produced by Acetylcholine (ACh) at a concentration of 3 ug/mL; type: functional; procedure, shortened: as §1
Cavia porcellus [11] = organism: Cavia porcellus; assay: Compound was evaluated for muscle stimulating potency in isolated guinea pig ilea; type: functional, Muscle tissue; procedure, shortened: as §2
Cavia porcellus [12] = organism: Cavia porcellus; assay: Compound was evaluated for mean percent change from control contractions of isolated guinea pig ilea produced by Acetylcholine (ACh) at a concentration of 30 ug/mL; type: functional; procedure, shortened: as §1
Cavia porcellus [13] = organism: Cavia porcellus; assay: Compound was evaluated for mean percent change from control contractions of isolated guinea pig ilea produced by Bradykinin (Brdkn) at a concentration of 30 ug/mL; type: functional; procedure, shortened: as §1
Cavia porcellus [14] = organism: Cavia porcellus; assay: Compound was evaluated for mean percent change from control contractions of isolated guinea pig ilea produced by Prostaglandin E2 (PGE2) at a concentration of 30 ug/mL; type: functional; procedure, shortened: as §1
Cavia porcellus [15] = organism: Cavia porcellus; assay: Compound was evaluated for mean percent change from control contractions of isolated guinea pig ilea produced by Bradykinin (Brdkn) at a concentration of 10.0 ug/mL; type: functional; procedure, shortened: as §1
Cavia porcellus [16] = organism: Cavia porcellus; assay: Compound was evaluated for mean percent change from control contractions of isolated guinea pig ilea produced by Bradykinin (Brdkn) at a concentration of 1.0 ug/mL; type: functional; procedure, shortened: as §1
Cavia porcellus [17] = organism: Cavia porcellus; assay: Compound was evaluated for mean percent change from control contractions of isolated guinea pig ilea produced by Bradykinin (Brdkn) at a concentration of 0.01 ug/mL; type: functional; procedure, shortened: as §1
Cavia porcellus [18] = organism: Cavia porcellus; assay: Compound was evaluated for mean percent change from control contractions of isolated guinea pig ilea produced by Prostaglandin E2 (PGE2) at a concentration of 0.01 ug/mL; type: functional; procedure, shortened: as §1
Cavia porcellus [19] = organism: Cavia porcellus; assay: Compound was evaluated for mean percent change from control contractions of isolated guinea pig ilea produced by Prostaglandin E2 (PGE2) at a concentration of 0.1 ug/mL; type: functional; procedure, shortened: as §1
Cavia porcellus [20] = organism: Cavia porcellus; assay: Compound was evaluated for mean percent change from control contractions of isolated guinea pig ilea produced by Bradykinin (Brdkn) at a concentration of 0.1 ug/mL; type: functional; procedure, shortened: as §1
Cavia porcellus [21] = organism: Cavia porcellus; assay: Compound was evaluated for mean percent change from control contractions of isolated guinea pig ilea produced by Acetylcholine (ACh) at a concentration of 0.1 ug/mL; type: functional; procedure, shortened: as §1
Cavia porcellus [22] = organism: Cavia porcellus; assay: Compound was evaluated for mean percent change from control contractions of isolated guinea pig ilea produced by Acetylcholine (ACh) at a concentration of 0.01 ug/mL; type: functional; procedure, shortened: as §1
Cavia porcellus [23] = organism: Cavia porcellus; assay: Compound was evaluated for mean percent change from control contractions of isolated guinea pig ilea produced by Prostaglandin E2 (PGE2) at a concentration of 10.0 ug/mL; type: functional; procedure, shortened: as §1
Cavia porcellus [24] = organism: Cavia porcellus; assay: Compound was evaluated for mean percent change from control contractions of isolated guinea pig ilea produced by Acetylcholine (ACh) at a concentration of 10.0 ug/mL; type: functional; procedure, shortened: as §1
Cavia porcellus [25] = organism: Cavia porcellus; assay: Compound was evaluated for mean percent change from control contractions of isolated guinea pig ilea produced by Acetylcholine (ACh) at a concentration of 1.0 ug/mL; type: functional; procedure, shortened: as §1

Compound	Change (Cavia porcellus [1]) [%]	Change (Cavia porcellus [2]) [%]	Change (Cavia porcellus [3]) [%]	Change (Cavia porcellus [4]) [%]	Change (Cavia porcellus [5]) [%]	Potency (Cavia porcellus [6])	Change (Cavia porcellus [7]) [%]	Change (Cavia porcellus [8]) [%]	Change (Cavia porcellus [9]) [%]	Change (Cavia porcellus [10]) [%]	other results
CN(C(=O)[C@@H]1CCCN1C(=O)[C@H](CO)NC(=O)[C@H](Cc1ccccc1)NC(=O)CNC(=O)[C@@H]1CCCN1C(=O)[C@@H]1CCCN1C(=O)[C@@H](N)CCCN=C(N)N)[C@@H](Cc1ccccc1)C(=O)N[C@@H](CCCN=C(N)N)C(=O)O (H-RPPGFSP[NMeF]R-OH)	-88	-27	-81	-75	-6	0.015	-97	-60	-17	-41	
N=C(N)NCCC[C@H](NC(=O)[C@H](Cc1ccccc1)NC(=O)[C@@H]1CCCN1C(=O)[C@H](CO)NC(=O)[C@H](Cc1ccccc1)NC(=O)CNC(=O)[C@@H]1CCCN1C(=O)[C@@H]1CCCN1C(=O)[C@@H](N)CCCNC(=N)N)C(=O)O [BRADYKININ] (H-RPPGFSPFR-OH)											Potency (Cavia porcellus [11]): 1
CN(C(=O)[C@H](Cc1ccccc1)NC(=O)[C@@H]1CCCN1C(=O)[C@H](CO)NC(=O)[C@H](Cc1ccccc1)NC(=O)CNC(=O)[C@@H]1CCCN1C(=O)[C@@H]1CCCN1C(=O)[C@@H](N)CCCN=C(N)N)[C@@H](CCCN=C(N)N)C(=O)O	7			-28		0.0046	-64				
CN(CC(=O)N[C@@H](Cc1ccccc1)C(=O)N[C@@H](CO)C(=O)N1CCC[C@H]1C(=O)N[C@@H](Cc1ccccc1)C(=O)N[C@@H](CCCN=C(N)N)C(=O)O)C(=O)[C@@H]1CCCN1C(=O)[C@@H]1CCCN1C(=O)[C@@H](N)CCCN=C(N)N (H-RPP[Sar]FSPFR-OH)	-85	5	21	-58	-32	0.0039	-25	-27	-20	-9	Change (Cavia porcellus [12]): -70%; Change (Cavia porcellus [13]): -40%; Change (Cavia porcellus [14]): -69%
CN(C(=O)CNC(=O)[C@@H]1CCCN1C(=O)[C@@H]1CCCN1C(=O)[C@@H](N)CCCN=C(N)N)[C@@H](Cc1ccccc1)C(=O)N[C@@H](CO)C(=O)N1CCC[C@H]1C(=O)N[C@@H](Cc1ccccc1)C(=O)N[C@@H](CCCN=C(N)N)C(=O)O (H-RPPG[NMeF]SPFR-OH)	1			-31		0.01	-32				
CN[C@@H](CCCN=C(N)N)C(=O)N1CCC[C@H]1C(=O)N1CCC[C@H]1C(=O)NCC(=O)N[C@@H](Cc1ccccc1)C(=O)N[C@@H](CO)C(=O)N1CCC[C@H]1C(=O)N[C@@H](Cc1ccccc1)C(=O)N[C@@H](CCCN=C(N)N)C(=O)O (H-[NMeR]PPGFSPFR-OH)						0.61					Change (Cavia porcellus [15]): -100%; Change (Cavia porcellus [16]): -100%; Change (Cavia porcellus [17]): -88%; Change (Cavia porcellus [18]): -28%; Change (Cavia porcellus [19]): -88%; Change (Cavia porcellus [20]): -100%; Change (Cavia porcellus [21]): -67%; Change (Cavia porcellus [22]): -29%; Change (Cavia porcellus [23]): -95% and -83%; Change (Cavia porcellus [24]): -97%; Change (Cavia porcellus [25]): -100%
